These results are taken from ChEMBL document CHEMBL5126600, “Discovery of the First-in-Class G9a/GLP Covalent Inhibitors” (J Med Chem, 2022).

Assay [1] addresses T1, Histone-lysine N-methyltransferase EHMT2 (Homo sapiens, UniProt Q96KQ7).
T1 sequence (Q96KQ7 whole entry): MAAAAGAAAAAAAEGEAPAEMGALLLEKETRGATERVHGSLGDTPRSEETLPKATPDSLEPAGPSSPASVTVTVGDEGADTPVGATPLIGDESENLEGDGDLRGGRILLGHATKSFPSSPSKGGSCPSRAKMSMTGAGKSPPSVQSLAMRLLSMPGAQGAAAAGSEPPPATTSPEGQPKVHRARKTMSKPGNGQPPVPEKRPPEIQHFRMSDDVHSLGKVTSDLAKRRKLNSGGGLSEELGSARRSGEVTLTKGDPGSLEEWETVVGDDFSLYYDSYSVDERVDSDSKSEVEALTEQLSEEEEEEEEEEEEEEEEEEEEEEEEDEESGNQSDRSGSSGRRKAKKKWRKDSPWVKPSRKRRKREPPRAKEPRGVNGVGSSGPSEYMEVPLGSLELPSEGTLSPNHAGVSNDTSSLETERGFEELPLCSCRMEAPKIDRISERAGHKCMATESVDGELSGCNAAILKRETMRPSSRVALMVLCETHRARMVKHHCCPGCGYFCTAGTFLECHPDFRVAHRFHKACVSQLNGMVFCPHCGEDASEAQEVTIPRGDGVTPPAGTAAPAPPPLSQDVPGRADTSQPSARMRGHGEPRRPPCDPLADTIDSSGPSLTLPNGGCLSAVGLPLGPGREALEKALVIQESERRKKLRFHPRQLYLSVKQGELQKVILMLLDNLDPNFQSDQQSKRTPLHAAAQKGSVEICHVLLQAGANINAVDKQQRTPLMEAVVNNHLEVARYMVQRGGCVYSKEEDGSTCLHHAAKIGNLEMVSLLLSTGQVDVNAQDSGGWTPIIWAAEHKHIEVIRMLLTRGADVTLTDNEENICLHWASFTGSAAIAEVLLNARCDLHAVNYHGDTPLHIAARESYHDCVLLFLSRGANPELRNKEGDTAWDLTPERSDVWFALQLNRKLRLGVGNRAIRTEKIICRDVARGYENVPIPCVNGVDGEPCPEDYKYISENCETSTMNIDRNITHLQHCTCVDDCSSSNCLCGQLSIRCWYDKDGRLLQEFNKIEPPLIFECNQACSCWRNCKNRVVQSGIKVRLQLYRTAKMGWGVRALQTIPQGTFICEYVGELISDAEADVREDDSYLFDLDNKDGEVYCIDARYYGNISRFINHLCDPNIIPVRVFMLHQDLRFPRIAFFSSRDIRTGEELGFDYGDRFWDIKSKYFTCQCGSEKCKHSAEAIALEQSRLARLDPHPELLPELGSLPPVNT
Description: Binding affinity to human G9a (913 to 1193 residues) assessed as dissociation constant measured after 1 hr by isothermal titration calorimetry method. Put shortly: (§1)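 ITC at 25 °C in 50 mM Tris-HCl pH 7.5, 150 mM NaCl, 1% DMSO; 500 μM compound in syringe titrated into 50 μM G9a or GLP catalytic domain in cell (initial 0.4 μL injection then 13 injections), stirring 750 rpm; run time about 50 min; single binding site fit; mean ± SD of two independent measurements.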
(ITC needs no label: the signal is the heat of the interaction.)

The target in assay [2] is T2, Histone-lysine N-methyltransferase EHMT1 (Homo sapiens, UniProt Q9H9B1).
T2 sequence (Q9H9B1 whole entry): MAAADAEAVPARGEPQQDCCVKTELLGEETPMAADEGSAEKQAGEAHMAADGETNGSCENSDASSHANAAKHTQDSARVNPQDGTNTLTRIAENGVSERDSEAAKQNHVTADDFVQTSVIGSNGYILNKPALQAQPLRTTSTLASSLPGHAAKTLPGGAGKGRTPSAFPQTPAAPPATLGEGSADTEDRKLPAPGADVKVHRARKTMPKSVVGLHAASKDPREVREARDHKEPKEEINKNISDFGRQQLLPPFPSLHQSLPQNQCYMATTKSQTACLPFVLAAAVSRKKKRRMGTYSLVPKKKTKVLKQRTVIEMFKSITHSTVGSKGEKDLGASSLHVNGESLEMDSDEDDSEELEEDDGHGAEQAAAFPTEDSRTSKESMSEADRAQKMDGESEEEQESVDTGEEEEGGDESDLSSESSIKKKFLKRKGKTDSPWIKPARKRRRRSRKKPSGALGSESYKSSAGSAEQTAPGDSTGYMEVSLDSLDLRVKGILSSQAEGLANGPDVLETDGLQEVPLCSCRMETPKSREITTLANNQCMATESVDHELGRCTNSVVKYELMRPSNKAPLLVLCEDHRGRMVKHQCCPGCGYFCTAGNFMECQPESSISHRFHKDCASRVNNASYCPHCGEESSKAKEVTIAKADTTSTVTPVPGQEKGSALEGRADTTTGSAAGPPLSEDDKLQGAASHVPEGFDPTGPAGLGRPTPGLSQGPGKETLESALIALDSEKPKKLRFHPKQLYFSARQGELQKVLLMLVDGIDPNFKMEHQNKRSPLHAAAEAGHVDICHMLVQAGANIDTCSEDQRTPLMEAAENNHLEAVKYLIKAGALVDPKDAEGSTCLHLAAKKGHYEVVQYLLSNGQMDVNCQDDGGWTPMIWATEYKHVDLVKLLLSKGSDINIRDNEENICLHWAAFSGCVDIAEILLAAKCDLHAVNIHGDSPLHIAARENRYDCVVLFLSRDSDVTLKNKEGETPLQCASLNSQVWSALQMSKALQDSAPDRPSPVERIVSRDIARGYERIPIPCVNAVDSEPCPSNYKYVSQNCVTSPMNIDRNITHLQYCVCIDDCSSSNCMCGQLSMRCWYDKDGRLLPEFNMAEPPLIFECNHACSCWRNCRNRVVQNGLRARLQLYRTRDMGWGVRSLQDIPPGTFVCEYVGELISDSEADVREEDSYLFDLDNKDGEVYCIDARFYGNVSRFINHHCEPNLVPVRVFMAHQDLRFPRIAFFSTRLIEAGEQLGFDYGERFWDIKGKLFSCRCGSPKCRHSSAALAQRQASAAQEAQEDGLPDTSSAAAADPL
Description: Binding affinity to human GLP (982 to 1266 residues) assessed as dissociation constant measured after 1 hr by isothermal titration calorimetry method. Put shortly:
as §1

Assay [3] concerns the target T1, Histone-lysine N-methyltransferase EHMT2. Description: Inhibition of human G9a (913 to 1193 residues) using H3 peptide substrate preincubated for 5 mins followed by SAM addition measured after 10 mins by SAHH-coupled biochemical assay.
Assay [4] addresses T2, Histone-lysine N-methyltransferase EHMT1. The assay is described as follows: Inhibition of human GLP (982 to 1266 residues) using H3 peptide substrate preincubated for 5 mins followed by SAM addition measured after 10 mins by SAHH-coupled biochemical assay.
The target of assay [5] is T3, Histone-lysine N-methyltransferase EHMT2 (Homo sapiens) (UniProt Q96KQ7).
T3 sequence (whole entry): T1 sequence (Q96KQ7 whole entry)
The assay is described as follows: Inhibition of human G9a (913 to 1193 residues) assessed as covalent modification by measuring G9a adduct formation at 50 uM incubated for 1 hr by mass spectrometry relative to control. Put shortly: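 Purified G9a or GLP catalytic domain (5 μM) in 50 mM Tris-HCl pH 7.5, 150 mM NaCl incubated with 50 μM compound or DMSO at room temperature (1 h, or 30 and 60 min in time course); intact mass by ESI LC/MS-TOF; adduct % = adduct/(protein + adduct) × 100.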

What is called Kd is the concentration at which binding is half-saturated. What is called IC50 is the point on the concentration scale where inhibition reaches its midpoint. Lower therefore signals greater potency. As usually defined, the inhibition is the drop in the measured response relative to a control, in per cent.

On to `CCC(=O)Nc1cc(NC2CCN(C(C)C)CC2)c2cc(OC)c(OCCCN3CCCC3)cc2n1`, for which the equilibrium dissociation constant (Kd) was determined as 48 nM in assay [1] and 16 nM in assay [2]. Also, the IC50 in assay [3] was determined as 211 nM; in assay [4], 151 nM.
For the compound `C=CC(=O)Nc1nc(NC2CCN(C(C)C)CC2)c2cc(OC)c(OCCCN3CCCC3)cc2n1`, the inhibition in assay [5] turned out to be 40%.
